Assay results published in PMC3544975 (Biochemical and biophysical research communications, 2012).
Like-named read-outs stand apart in the source and are kept apart here.

Columns and labels:
human PMK [1] = biological target: T1, human PMK (Homo sapiens, UniProt Q15126); settings: read-out: affinity of natural substrates; cited from earlier work
T1 sequence (Q15126 1-192): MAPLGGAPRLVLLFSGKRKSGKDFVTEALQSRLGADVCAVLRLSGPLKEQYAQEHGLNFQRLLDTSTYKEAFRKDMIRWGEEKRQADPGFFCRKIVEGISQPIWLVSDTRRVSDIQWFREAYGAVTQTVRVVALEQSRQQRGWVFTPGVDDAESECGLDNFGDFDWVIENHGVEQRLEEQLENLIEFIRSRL

human PMK [2] = biological target: T1, human PMK; assay: Fluorescence titration; type: binding
Method in brief: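 N-terminally His6-tagged human PMK was expressed in E. coli BL21(DE3) Rosetta and purified on Ni-Sepharose. Titration used 5 µM PMK in 20 mM potassium phosphate, 5 mM DTT, 100 mM KCl, 10% glycerol, pH 6.5, at 25 °C. Excitation was 295 nm, with emission recorded over 300–400 nm. The bound-minus-free intensity difference was fitted against ligand concentration to a one-site specific binding equation.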

Row | Kd (human PMK [2]) | SMILES | Kd (human PMK [1])
1 | – | Nc1ncnc2c1ncn2[C@@H]1O[C@H](COP(=O)(O)OP(=O)(O)OP(=O)(O)O)[C@@H](O)[C@H]1O [ATP, adenosine-5'-triphosphate] | 29 ± 6 µM
2 | – | Nc1ncnc2c1ncn2[C@@H]1O[C@H](COP(=O)(O)OP(=O)(O)O)[C@@H](O)[C@H]1O [ADP, adenosine diphosphate] | 19.9 ± 9 µM
3 | 61 ± 19.5 µM | O=c1cc(-c2ccc(O)c(O)c2)oc2cc(O)cc(O)c12 [luteolin] | –
